Calls of active or inactive are those of the source. The calls are words filed in the database; no cut-off is given here.
Assays:
[1] = molecular target: T1, Ectonucleoside triphosphate diphosphohydrolase 3 (Homo sapiens) (UniProt O75355); assay: Inhibition of human NTPDase3 at 100 uM using ATP as substrate preincubated for 3 mins followed by substrate addition measured after 10 mins by malachite green reagent-based assay
T1 sequence (whole entry): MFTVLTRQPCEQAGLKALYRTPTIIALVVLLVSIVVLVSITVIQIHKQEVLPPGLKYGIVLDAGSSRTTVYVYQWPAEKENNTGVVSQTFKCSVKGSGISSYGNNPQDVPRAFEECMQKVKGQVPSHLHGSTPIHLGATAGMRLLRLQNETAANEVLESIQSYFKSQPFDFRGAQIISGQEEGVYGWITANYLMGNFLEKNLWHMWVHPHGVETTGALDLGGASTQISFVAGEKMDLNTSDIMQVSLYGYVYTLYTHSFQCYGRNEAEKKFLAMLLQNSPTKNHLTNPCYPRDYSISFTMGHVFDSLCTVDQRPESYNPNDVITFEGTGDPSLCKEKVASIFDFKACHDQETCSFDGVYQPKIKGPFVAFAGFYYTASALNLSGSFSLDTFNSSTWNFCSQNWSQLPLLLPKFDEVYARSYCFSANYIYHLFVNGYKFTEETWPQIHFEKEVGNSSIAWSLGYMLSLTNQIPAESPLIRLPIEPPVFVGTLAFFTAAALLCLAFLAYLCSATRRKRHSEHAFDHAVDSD
Procedure, shortened: (§1)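 Compound at 100 μM, 3 min preincubation, 100 μM ATP, 10 min. Stopped with malachite green; Pi read at 630 nm. Blank with enzyme added after stop subtracted. Activity with ATP alone taken as 100%.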

[2] = Drug metabolism at 2 mM at acidic pH after 5 days by 31P NMR method; type: physicochemical; conditions: read-out: Drug metabolism
[3] = molecular target: T2, Ectonucleoside triphosphate diphosphohydrolase 2 (Homo sapiens) (UniProt Q9Y5L3); assay: Inhibition of human NTPDase2 at 100 uM using ATP as substrate preincubated for 3 mins followed by substrate addition measured after 10 mins by malachite green reagent-based assay; procedure, shortened: as §1
T2 sequence (whole entry): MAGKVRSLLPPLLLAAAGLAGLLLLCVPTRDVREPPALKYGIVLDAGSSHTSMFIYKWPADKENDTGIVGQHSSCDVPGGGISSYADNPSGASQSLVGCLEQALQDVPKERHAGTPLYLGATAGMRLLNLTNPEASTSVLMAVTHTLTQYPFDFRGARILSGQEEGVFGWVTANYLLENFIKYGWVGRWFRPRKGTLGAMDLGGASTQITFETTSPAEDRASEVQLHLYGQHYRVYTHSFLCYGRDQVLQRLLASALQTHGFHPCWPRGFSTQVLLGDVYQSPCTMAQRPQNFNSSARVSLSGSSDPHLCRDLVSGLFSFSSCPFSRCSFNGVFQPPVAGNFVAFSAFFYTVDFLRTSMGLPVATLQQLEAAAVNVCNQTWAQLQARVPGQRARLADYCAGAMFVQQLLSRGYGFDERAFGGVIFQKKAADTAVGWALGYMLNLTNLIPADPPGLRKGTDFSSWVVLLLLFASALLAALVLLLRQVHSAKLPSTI

[4] = Drug metabolism at 2 mM at basic pH after 5 days by 31P NMR method; type: physicochemical; conditions: read-out: Drug metabolism
[5] = molecular target: T2, Ectonucleoside triphosphate diphosphohydrolase 2 (Homo sapiens); assay: Activation of human NTPDase2 using ATP as substrate preincubated for 3 mins followed by substrate addition measured after 10 mins by malachite green reagent-based assay relative to control; procedure, shortened: as §1
[6] = Stability of the compound assessed as air oxidation at room temperature at 1.8 mM after 3 weeks by 31P NMR method; type: physicochemical; conditions: 504 h, 1800 µM
[7] = molecular target: T1, Ectonucleoside triphosphate diphosphohydrolase 3 (Homo sapiens); assay: Activation of human NTPDase3 using ATP as substrate preincubated for 3 mins followed by substrate addition measured after 10 mins by malachite green reagent-based assay relative to control; procedure, shortened: as §1
[8] = molecular target: T3, Ectonucleotide pyrophosphatase/phosphodiesterase family member 3 (Homo sapiens) (UniProt O14638); assay: Inhibition of human NPP3 at 100 uM using pNP-TMP as substrate preincubated for 3 mins followed by substrate addition measured after 15 mins
T3 sequence (whole entry): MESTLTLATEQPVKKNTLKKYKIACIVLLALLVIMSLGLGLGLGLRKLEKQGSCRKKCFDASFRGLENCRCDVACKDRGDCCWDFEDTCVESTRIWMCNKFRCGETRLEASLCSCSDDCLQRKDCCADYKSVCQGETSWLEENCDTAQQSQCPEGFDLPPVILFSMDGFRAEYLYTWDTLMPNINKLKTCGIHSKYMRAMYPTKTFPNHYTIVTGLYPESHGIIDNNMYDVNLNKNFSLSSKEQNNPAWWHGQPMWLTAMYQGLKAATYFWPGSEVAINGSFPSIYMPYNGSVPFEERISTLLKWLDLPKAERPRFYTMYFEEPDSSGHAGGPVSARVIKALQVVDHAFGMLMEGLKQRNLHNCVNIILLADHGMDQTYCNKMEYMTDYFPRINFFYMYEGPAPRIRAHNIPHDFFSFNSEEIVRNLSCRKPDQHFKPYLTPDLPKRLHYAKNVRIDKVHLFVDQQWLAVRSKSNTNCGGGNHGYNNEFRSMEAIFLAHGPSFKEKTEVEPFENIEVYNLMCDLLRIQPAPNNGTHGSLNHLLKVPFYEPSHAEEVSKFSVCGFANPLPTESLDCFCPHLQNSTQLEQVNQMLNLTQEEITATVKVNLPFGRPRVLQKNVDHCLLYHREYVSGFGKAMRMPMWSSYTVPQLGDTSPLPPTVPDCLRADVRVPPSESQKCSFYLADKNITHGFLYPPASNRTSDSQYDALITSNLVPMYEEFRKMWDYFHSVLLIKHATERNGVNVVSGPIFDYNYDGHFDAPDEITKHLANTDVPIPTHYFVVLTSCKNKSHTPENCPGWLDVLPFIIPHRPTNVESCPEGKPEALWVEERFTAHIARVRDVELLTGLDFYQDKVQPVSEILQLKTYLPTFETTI
Procedure, shortened: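 Human NPP1 (4−5 μg) or NPP3 (12−14 μg) cell lysate in mM 1 CaCl2, 140 NaCl, 5 KCl, 50 Tris pH 8.5, 37 °C. Compound at 100 μM, 3 min preincubation, 100 μM pNP-TMP substrate. p-Nitrophenol read at 405 nm after 15 min. Blank with enzyme added at end subtracted. Activity without compound taken as 100%. At least two independent experiments in triplicate.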

| SMILES | inhibition [1] | degraded at 120 h, 2000 µM [2] [%] | inhibition [3] | degraded at 120 h, 2000 µM [4] [%] | Activity [5] [%] | Stability [6] | Activity [7] [%] | inhibition [8] [%] |
| --- | --- | --- | --- | --- | --- | --- | --- | --- |
| O=c1ccn([C@@H]2O[C@H](COP(=S)(S)OP(=O)(O)OP(=O)(O)O)[C@@H](O)[C@H]2O)c(=O)[nH]1 (stereo partly specified) | inactive | 11 | inactive | 13 | 7 to 27 | Stable | 7 to 27 | – |
| O=c1ccn([C@@H]2O[C@H](COP(=S)(S)OP(=O)(O)CP(=O)(O)O)[C@@H](O)[C@H]2O)c(=O)[nH]1 (stereo partly specified) | 15% | 2 | 15% | 8 | – | Stable | – | 21 |
| O=c1ccn([C@@H]2O[C@H](COP(=S)(S)OP(=O)(O)O)[C@@H](O)[C@H]2O)c(=O)[nH]1 (stereo partly specified) | 15% | – | 15% | – | – | – | – | 21 |

Reference: ChEMBL document CHEMBL4177769, “Highly Selective and Potent Ectonucleotide Pyrophosphatase-1 (NPP1) Inhibitors Based on Uridine 5'-Pα,α-Dithiophosphate Analogues” (J Med Chem, 2018)
